Reference: ChEMBL document CHEMBL3588826, “Chimeric derivatives of functionalized amino acids and α-aminoamides: compounds with anticonvulsant activity in seizure models and inhibitory actions on central, peripheral, and cardiac isoforms of voltage-gated sodium channels” (Bioorg Med Chem, 2015)
Active and inactive are the calls of the source. No cut-off for these calls is given here.

Key:
[1] = molecular target: T1, Sodium channel protein type 5 subunit alpha (Homo sapiens, UniProt Q14524); assay: Inhibition of human Nav1.5 expressed in HEK293 cells assessed as half-maximal voltage for steady state activation at 10 uM by whole cell patch-clamp electrophysiology (reference value: -55.71 +/-3.81 mV); type: cell-based; settings: hek293, 10 µM
T1 sequence (Q14524 whole entry): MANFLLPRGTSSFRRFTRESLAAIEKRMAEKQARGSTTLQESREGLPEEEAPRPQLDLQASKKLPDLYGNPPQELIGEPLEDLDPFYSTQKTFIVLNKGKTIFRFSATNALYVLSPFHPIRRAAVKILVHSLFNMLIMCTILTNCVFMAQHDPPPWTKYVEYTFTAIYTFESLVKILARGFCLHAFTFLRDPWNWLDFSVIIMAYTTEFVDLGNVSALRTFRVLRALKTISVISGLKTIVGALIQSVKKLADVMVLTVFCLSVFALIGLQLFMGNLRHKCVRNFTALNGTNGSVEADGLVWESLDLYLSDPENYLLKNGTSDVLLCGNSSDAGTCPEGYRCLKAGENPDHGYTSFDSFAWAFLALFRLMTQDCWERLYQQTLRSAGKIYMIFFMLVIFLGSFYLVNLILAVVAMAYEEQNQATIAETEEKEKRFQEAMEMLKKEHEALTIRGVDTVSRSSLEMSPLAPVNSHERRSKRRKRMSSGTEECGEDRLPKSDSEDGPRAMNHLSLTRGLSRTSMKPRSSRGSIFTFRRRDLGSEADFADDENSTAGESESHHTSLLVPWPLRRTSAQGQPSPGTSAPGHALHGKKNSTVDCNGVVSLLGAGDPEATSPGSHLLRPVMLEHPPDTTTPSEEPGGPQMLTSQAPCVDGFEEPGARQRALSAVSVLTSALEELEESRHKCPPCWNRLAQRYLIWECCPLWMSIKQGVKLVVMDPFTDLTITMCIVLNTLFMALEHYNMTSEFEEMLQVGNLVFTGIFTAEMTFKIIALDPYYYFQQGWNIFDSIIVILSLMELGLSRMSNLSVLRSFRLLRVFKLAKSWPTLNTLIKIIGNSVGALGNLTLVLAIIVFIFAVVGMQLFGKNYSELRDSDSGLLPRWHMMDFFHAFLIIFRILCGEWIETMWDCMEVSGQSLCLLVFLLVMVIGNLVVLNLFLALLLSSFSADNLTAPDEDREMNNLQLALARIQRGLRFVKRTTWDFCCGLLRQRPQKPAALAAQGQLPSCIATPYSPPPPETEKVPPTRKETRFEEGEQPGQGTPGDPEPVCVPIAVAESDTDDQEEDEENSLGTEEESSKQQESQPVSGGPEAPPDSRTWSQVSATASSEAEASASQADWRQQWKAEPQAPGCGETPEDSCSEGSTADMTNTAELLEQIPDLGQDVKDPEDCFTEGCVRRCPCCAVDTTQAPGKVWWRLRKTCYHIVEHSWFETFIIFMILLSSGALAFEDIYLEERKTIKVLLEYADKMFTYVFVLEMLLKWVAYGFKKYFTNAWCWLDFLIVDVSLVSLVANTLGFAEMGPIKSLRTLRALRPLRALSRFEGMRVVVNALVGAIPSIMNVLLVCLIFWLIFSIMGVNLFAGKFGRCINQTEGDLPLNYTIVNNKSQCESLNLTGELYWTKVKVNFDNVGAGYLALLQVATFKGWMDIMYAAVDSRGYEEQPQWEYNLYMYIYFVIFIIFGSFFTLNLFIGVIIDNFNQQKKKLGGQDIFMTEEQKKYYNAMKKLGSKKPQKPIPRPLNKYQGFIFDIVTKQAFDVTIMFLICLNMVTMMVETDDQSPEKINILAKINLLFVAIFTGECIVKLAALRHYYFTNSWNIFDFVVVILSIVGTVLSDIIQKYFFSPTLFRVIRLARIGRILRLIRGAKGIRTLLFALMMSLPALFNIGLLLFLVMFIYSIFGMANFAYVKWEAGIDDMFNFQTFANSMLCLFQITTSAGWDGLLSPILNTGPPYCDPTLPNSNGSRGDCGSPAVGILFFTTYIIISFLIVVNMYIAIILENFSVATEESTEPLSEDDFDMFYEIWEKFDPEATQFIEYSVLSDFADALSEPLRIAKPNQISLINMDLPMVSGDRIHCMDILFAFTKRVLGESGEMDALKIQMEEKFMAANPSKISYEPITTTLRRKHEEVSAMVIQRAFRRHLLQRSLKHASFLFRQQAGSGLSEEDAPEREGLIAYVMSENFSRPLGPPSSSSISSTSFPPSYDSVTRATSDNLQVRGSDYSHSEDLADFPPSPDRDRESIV

Rattus norvegicus [2] = assay: Toxicity in po dosed Sprague-Dawley rat assessed as changes in respiratory rate administered via gavage; type: organism-based; settings: in vivo
Summary of the method: (§1)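 Non-GLP 7-day repeated-dose study in female Sprague-Dawley rats given oral gavage at 20, 60 and 180 mg/kg/day. Endpoints were weight bearing, gait coordination, respiratory rate, relative organ weights, clinical chemistry and gross pathology, with NOAEL determined.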

Cytochrome P450 2D6 = Cytochrome P450 2D6 (Homo sapiens, UniProt P10635); assay: Inhibition of human CYP2D6 at 10 uM; type: ADME
Sequence of Cytochrome P450 2D6 (P10635 whole entry): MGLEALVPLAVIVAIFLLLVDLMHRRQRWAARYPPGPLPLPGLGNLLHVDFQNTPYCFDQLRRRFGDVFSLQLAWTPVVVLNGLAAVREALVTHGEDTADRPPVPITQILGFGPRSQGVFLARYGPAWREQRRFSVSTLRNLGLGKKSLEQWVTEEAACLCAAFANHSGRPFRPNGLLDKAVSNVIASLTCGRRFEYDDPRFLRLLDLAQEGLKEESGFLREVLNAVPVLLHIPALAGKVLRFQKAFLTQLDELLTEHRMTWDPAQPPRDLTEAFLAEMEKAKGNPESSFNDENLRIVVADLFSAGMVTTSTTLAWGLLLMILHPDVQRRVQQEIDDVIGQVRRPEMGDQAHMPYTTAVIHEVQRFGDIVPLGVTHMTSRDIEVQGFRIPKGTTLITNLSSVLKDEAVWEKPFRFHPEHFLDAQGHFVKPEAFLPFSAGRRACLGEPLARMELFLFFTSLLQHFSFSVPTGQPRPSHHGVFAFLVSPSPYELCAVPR
Summary of the method: (§2)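 Test compound at 10 μM against a human CYP450 panel (CYP1A2, 2B6, 2C8, 2C9, 2C19, 2D6, 3A4/5). Direct inhibition was measured, and time-dependent inhibition was measured after a 30-min preincubation.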

Cytochrome P450 1A2 = molecular target: T2, Cytochrome P450 1A2 (Homo sapiens, UniProt P05177); assay: Inhibition of human CYP1A2 at 10 uM; type: ADME; summary of the method: as §2
T2 sequence (P05177 whole entry): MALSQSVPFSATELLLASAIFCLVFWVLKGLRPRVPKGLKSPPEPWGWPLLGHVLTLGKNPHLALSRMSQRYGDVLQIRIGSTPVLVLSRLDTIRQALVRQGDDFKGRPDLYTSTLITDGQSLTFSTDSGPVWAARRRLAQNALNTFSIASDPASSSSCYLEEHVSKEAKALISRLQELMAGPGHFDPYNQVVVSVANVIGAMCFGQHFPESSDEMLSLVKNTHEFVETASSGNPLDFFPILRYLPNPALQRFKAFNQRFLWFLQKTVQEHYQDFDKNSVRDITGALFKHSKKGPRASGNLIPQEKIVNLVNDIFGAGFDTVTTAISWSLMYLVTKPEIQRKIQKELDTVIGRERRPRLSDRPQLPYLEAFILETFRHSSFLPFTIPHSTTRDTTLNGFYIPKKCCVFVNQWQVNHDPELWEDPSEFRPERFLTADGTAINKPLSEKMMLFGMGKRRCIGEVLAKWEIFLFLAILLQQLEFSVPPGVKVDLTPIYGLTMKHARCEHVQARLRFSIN

[3] = molecular target: Sodium channel protein type 1 subunit alpha (Homo sapiens) (UniProt P35498); assay: Inhibition of human Nav1.1 expressed in HEK293 cells assessed as transition of channels to slow-inactivated state at 10 uM measured at -50 mV by whole cell patch-clamp electrophysiology; type: cell-based
Summary of the method: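 HEK293 cells stably expressing hNav1.1, rNav1.3, hNav1.7 or hNav1.5 were grown in DMEM with 10% FBS. Recordings were whole-cell voltage clamp at room temperature, with 10 μM compound versus 0.1% DMSO. Slow inactivation at −50 mV was calculated as 1 minus normalized peak INa. Nav1.5 used hyperpolarized protocols. Data are from 5–6 cells.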

[4] = molecular target: Sodium channel protein type 1 subunit alpha (Homo sapiens) (UniProt P35498); assay: Inhibition of human Nav1.1 expressed in HEK293 cells assessed as half-maximal voltage for steady state fast-inactivation at 10 uM by whole cell patch-clamp electrophysiology (reference value: -64.11 +/-3.63 mV); type: cell-based
[5] = Half life in Sprague-Dawley rat at 20 mg/kg, po; type: ADME, organism-based; settings: in vivo
Summary of the method: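 Pharmacokinetics in Sprague-Dawley rats given a single iv dose of 5 mg/kg or an oral dose of 20 mg/kg.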

Rattus norvegicus [6] = assay: Toxicity in po dosed Sprague-Dawley rat assessed as increase in liver weight administered via gavage; type: organism-based; settings: in vivo
Summary of the method: (§3)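 Non-GLP repeated-dose study: female Sprague-Dawley rats given compound by oral gavage once daily for 7 days at 20, 60 and 180 mg/kg/day. Endpoints included weight bearing, gait coordination, respiratory rate, relative organ weights (liver, spleen, thymus), clinical chemistry and gross pathology; NOAEL derived.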

[7] = Inhibition of voltage-gated sodium channel in mouse CAD cells assessed as transition of channels to slow-inactivated state measured at -50 mV by whole cell patch-clamp electrophysiology; type: cell-based
Summary of the method: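 CAD cells were grown in Ham's F12/DMEM with 10% FBS at 37 °C and 5% CO2, with native Na+ currents mostly from Nav1.7. Whole-cell voltage clamp at room temperature across a range of concentrations against 0.1% DMSO. IC50 for induction of slow inactivation was taken from concentration-response curves at −50 mV (also at +20 mV).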

[8] = Protective index, ratio of TD50 for neurotoxicity in ip dosed albino Carworth Farms No. 1 mouse to ED50 for anticonvulsant activity in ip dosed MES albino Carworth Farms No. 1 mouse model; type: toxicity, organism-based; settings: in vivo, read-out: Ratio TD50/ED50
Summary of the method: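 Male albino Carworth Farms No. 1 mice were dosed ip. Protective index = TD50/ED50, the ED50 taken from the ip maximal electroshock test.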

[9] = molecular target: T1, Sodium channel protein type 5 subunit alpha; assay: Frequency-dependent inhibition of human Nav1.5 expressed in HEK293 cells assessed as current amplitude at 10 uM by whole cell patch-clamp electrophysiology; type: cell-based; settings: hek293, 10 µM
Summary of the method: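 Stable HEK293 lines expressing hNav1.1, rNav1.3, hNav1.7 or hNav1.5 were recorded by whole-cell voltage clamp at room temperature, with 10 μM compound versus 0.1% DMSO. A 30-pulse train was applied, and the read-out was the fraction of current remaining at the last pulse normalized to the first. Nav1.5 used hyperpolarized protocols.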

Rattus norvegicus [10] = assay: Toxicity in po dosed Sprague-Dawley rat assessed as gross pathological changes administered via gavage; type: organism-based; settings: in vivo; summary of the method: as §3
[11] = molecular target: Sodium channel protein type 3 subunit alpha (Rattus norvegicus) (UniProt P08104); assay: Inhibition of rat Nav1.3 expressed in HEK293 cells assessed as half-maximal voltage for steady state fast-inactivation at 10 uM by whole cell patch-clamp electrophysiology (reference value: -65.44 +/-5.62 mV); type: cell-based
Sequence of Sodium channel protein type 3 subunit alpha (Rattus norvegicus) (P08104 whole entry): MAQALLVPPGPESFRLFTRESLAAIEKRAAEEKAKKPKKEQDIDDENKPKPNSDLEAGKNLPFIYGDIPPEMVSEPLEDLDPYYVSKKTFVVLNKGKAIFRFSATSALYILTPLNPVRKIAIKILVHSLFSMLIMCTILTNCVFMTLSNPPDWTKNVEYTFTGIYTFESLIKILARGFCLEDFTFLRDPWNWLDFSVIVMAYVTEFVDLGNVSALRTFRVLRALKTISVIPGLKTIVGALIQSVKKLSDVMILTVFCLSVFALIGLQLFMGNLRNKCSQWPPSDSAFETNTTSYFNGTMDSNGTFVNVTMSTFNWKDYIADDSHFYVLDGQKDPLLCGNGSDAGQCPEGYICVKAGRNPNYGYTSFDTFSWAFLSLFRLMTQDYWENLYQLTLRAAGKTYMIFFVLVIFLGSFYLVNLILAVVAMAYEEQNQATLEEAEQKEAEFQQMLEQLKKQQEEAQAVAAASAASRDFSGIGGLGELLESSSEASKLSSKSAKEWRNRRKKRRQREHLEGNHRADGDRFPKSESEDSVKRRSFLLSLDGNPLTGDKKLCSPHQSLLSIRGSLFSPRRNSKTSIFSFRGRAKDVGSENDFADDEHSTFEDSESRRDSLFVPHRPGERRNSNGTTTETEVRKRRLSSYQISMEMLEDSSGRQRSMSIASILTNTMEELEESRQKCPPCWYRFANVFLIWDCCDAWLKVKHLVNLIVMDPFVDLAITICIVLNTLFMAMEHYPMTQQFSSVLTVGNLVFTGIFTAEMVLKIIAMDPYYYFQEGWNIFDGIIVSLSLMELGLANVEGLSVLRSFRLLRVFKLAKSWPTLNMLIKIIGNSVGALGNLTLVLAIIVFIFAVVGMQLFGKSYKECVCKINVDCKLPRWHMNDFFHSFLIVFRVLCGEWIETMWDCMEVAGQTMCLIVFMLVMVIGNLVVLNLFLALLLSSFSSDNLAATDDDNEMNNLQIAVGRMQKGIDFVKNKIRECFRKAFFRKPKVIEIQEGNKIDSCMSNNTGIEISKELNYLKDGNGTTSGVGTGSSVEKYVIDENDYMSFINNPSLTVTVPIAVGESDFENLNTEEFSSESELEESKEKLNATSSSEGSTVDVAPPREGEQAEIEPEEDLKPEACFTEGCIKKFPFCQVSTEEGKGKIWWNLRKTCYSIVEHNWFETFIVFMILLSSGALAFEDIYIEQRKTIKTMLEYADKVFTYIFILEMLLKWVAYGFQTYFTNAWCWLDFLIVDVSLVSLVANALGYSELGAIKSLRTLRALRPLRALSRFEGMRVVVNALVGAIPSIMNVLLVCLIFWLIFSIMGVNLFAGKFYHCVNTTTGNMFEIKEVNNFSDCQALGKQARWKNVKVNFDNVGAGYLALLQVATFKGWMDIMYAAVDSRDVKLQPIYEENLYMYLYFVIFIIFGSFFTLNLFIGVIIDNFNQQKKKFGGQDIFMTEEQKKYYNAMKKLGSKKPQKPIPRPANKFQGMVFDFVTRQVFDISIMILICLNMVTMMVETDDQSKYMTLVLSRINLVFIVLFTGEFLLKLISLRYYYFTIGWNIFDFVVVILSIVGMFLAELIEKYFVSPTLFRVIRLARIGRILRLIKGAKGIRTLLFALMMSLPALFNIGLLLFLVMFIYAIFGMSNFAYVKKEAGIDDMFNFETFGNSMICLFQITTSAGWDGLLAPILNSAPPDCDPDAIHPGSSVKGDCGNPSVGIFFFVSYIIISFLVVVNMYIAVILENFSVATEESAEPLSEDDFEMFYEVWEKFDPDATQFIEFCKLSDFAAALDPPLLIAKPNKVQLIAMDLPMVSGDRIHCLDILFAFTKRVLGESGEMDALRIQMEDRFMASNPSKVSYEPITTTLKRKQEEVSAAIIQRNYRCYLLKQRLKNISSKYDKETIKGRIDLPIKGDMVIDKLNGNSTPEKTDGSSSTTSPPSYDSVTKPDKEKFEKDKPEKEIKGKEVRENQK

[12] = Behavioural toxicity in po dosed albino Sprague-Dawley rat measured at 1 hr; type: organism-based; settings: in vivo
CAD = assay: Effect on steady state activation of voltage-gated sodium channel in mouse CAD cells at 100 nM to 1 uM by whole cell patch-clamp electrophysiology; type: cell-based
Summary of the method: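 CAD cells were recorded by whole-cell voltage clamp at room temperature with several compound concentrations versus 0.1% DMSO. Activation was assessed from conductance, G = I/(Vm − Vrev), versus command voltage. V1/2 and slope were taken from Boltzmann fits to individual recordings and averaged.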

Rattus norvegicus [13] = assay: Toxicity in po dosed Sprague-Dawley rat assessed as coordination in gait administered via gavage; type: organism-based; settings: in vivo; summary of the method: as §1
[14] = Inhibition of voltage-gated sodium channel in mouse CAD cells assessed as transition of channels to slow-inactivated state measured at +20 mV by whole cell patch-clamp electrophysiology; type: cell-based
Summary of the method: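 CAD cells were grown in Ham's F12/DMEM with 10% FBS at 37 °C and 5% CO2, then recorded by whole-cell voltage clamp at room temperature. A concentration range of compound was tested versus 0.1% DMSO. Slow inactivation was measured at −50 and +20 mV, and IC50 was derived from concentration-response curves.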

Rattus norvegicus [15] = assay: Anticonvulsant activity in po dosed albino Sprague-Dawley rat measured at 2 hrs by maximal electroshock seizure test; type: functional
Summary of the method: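 Screened under the NIH anticonvulsant program in male albino Carworth Farms No. 1 mice (ip) and male albino Sprague-Dawley rats (ip or oral). Protection tested by maximal electroshock or 6 Hz (32 mA) psychomotor stimulation.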

COC[C@@H](NC(C)=O)C(=O)NCc1ccc(Oc2cccc(OC(F)(F)F)c2)cc1
V1/2 [1]: -48.99 mV | Activity (Rattus norvegicus [2]): Toxic | inhibition (INH) (Cytochrome P450 2D6): Not Active | inhibition (INH) (Cytochrome P450 1A2): Not Active | inhibition [3]: Active | V1/2 [4]: -76.7 mV | half-life [5]: 4.63 h | Activity (Rattus norvegicus [6]): Toxic | IC50 [7]: 700 nM | selectivity ratio [8]: 6.2 | inhibition (INH) [9]: Not Active | Activity (Rattus norvegicus [10]): Toxic | V1/2 [11]: -72.8 mV | TD50 at 1 h [12]: 240 mg/kg | Activity (CAD): inactive | Activity (Rattus norvegicus [13]): Toxic | IC50 [14]: 640 nM | ED50 (Rattus norvegicus [15]): 8.3 mg/kg
